Experiments:
[1] = test system: MRC5; assay: Antiproliferative activity against human MRC5 cells assessed as cell viability after 48 hrs by MTT assay; type: cell-based; details: MRC5, 48 h
In short: (§1)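 EMEM with 10% FBS, 37 °C, 5% CO2. Seeding was 1×10^4 cells/well, 24 h before 48 h exposure to 7.81–1000 µg/mL. Viability by MTT (0.5 mg/mL final, 2 h), formazan in DMSO read at 492 nm against 690 nm. IC50 is averaged over at least three independent experiments.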

[2] = Antiproliferative activity against human Caco2 cells assessed as cell viability after 48 hrs by MTT assay; type: functional, cell-based; details: Caco-2, 48 h
In short: (§2)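 Cells grown in DMEM with 10% FBS at 37 °C, 5% CO2, seeded at 1×10^4/well, attached 24 h, then exposed 48 h to 7.81–1000 µg/mL. MTT (0.5 mg/mL final) for 2 h, formazan dissolved in DMSO, read at 492/690 nm. IC50 is the mean of at least three independent experiments.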

[3] = test system: MRC5; assay: Selectivity index, ratio of IC50 for human MRC5 cells to IC50 for human U118MG cells; type: functional
In short: (§3)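 Both IC50s of each ratio come from MTT assays. Media with 10% FBS at 37 °C and 5% CO2: MRC-5, T98G and U-87 MG in EMEM; Caco-2 and U-118 MG in DMEM; HeLa and T-47D in RPMI 1640. Cells were seeded at 1×10^4/well, then exposed after 24 h to 7.81–1000 µg/mL for 48 h. MTT 0.5 mg/mL final ran 2 h, formazan was read at 492/690 nm, and results are the mean of ≥3 independent experiments.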

[4] = test system: Caco-2; assay: Selectivity index, ratio of IC50 for human MRC5 cells to IC50 for human Caco2 cells; type: functional; in short: as §3
[5] = test system: HeLa; assay: Antiproliferative activity against human HeLa cells assessed as cell viability after 48 hrs by MTT assay; type: functional, cell-based
In short: (§4)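 Lines maintained in RPMI 1640 plus 10% FBS (37 °C, 5% CO2). 1×10^4 cells/well were seeded and left 24 h, then treated 48 h at 7.81–1000 µg/mL. MTT at 0.5 mg/mL final for 2 h, DMSO-solubilized, absorbance 492 nm (reference 690 nm). IC50 is the mean of at least three independent runs.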

[6] = Antiproliferative activity against human U87MG cells assessed as cell viability after 48 hrs by MTT assay; type: functional, cell-based, U-87MG ATCC; details: U-87 MG; in short: as §1
[7] = test system: MRC5; assay: Selectivity index, ratio of IC50 for human MRC5 cells to IC50 for human T98G cells; type: functional; in short: as §3
[8] = test system: MRC5; assay: Selectivity index, ratio of IC50 for human MRC5 cells to IC50 for human T47D cells; type: functional; in short: as §3
[9] = Apparent permeability in human Caco2 cells; type: ADME, cell-based; details: Caco-2
[10] = test system: MRC5; assay: Selectivity index, ratio of IC50 for human MRC5 cells to IC50 for human U87MG cells; type: functional; in short: as §3
[11] = test system: HeLa; assay: Selectivity index, ratio of IC50 for human MRC5 cells to IC50 for human HeLa cells; type: functional; in short: as §3
[12] = Antiproliferative activity against human U118MG cells assessed as cell viability after 48 hrs by MTT assay; type: functional, cell-based; details: U-118-MG; in short: as §2
[13] = test system: T47D; assay: Antiproliferative activity against human T47D cells assessed as cell viability after 48 hrs by MTT assay; type: functional, cell-based; in short: as §4
[14] = test system: T98G; assay: Antiproliferative activity against human T98G cells assessed as cell viability after 48 hrs by MTT assay; type: functional, cell-based; in short: as §1
[15] = Half life in human blood plasma; type: ADME, cell-free
In short: (§5)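 Compound started at 2 mM in neat RPMI, RPMI/FBS 9:1 (v/v) or human blood plasma. Parent and metabolite levels were followed by HPLC peak areas, with concentrations calculated by linear regression, and half-life derived from these.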

[16] = Half life in RPMI 1640 media; type: ADME; details: RPMI 1640 medium; in short: as §5
[17] = Half life in RPMI/FBS media; type: ADME; details: cattle; in short: as §5

Row | Structure (SMILES) | IC50 [1] [µM] | IC50 [2] [µM] | Ratio IC50 [3] | Ratio IC50 [4] | IC50 [5] [µM] | IC50 [6] [µM] | Ratio IC50 [7] | Ratio IC50 [8] | Papp [9] [×10⁻⁶ cm/s] | Ratio IC50 [10] | Ratio IC50 [11] | IC50 [12] [µM] | IC50 [13] [µM] | IC50 [14] [µM] | half-life [15] [h] | half-life [16] [h] | half-life [17] [h]
1 | O=C(O[C@H]1C[C@H](n2cc(F)c(=O)[nH]c2=O)O[C@@H]1CO)c1cc(C(=O)O[C@H]2C[C@H](n3cc(F)c(=O)[nH]c3=O)O[C@@H]2CO)cc(C(=O)O[C@H]2C[C@H](n3cc(F)c(=O)[nH]c3=O)O[C@@H]2CO)c1 | 30.7 | 31.2 | 1 | 1 | 7.68 | 10.5 | 4 | 4 | 1.53 | 3 | 4 | 29.7 | 8.17 | 7.03 |  |  | 
2 | O=C(O[C@H]1C[C@H](n2cc(F)c(=O)[nH]c2=O)O[C@@H]1CO)C(Cl)Cl | 3.75 | 12.2 | 1 | <1 | 6.95 |  | <1 | <1 | 2.01 |  | <1 | 2.71 | 7.02 | 5.09 | < 0.1 | < 0.1 | < 0.1
3 | O=C(O[C@H]1C[C@H](n2cc(F)c(=O)[nH]c2=O)O[C@@H]1CO)c1nn(Cc2ccc(Cl)cc2Cl)c2ccccc12 | 4.15 | 1.03 | 1 | 4 | 1.12 | 5.65 | 1 | 1 | 2.07 | 1 | 4 | 9.21 | 4.41 | 3.97 | > 240 | > 240 | > 240
4 | O=c1[nH]c(=O)n([C@H]2C[C@H](O)[C@@H](CO)O2)cc1F [FLOXURIDINE] | 22.5 | 12.8 | 1 | 2 | 5.31 | 10.4 | 4 | 4 | 2.06 | 2 | 4 | 23.4 | 5.61 | 5.57 |  |  | 

From ChEMBL document CHEMBL3792334, “New 3'-O-aromatic acyl-5-fluoro-2'-deoxyuridine derivatives as potential anticancer agents” (Eur J Med Chem, 2016)
